Test results published in ChEMBL document CHEMBL4765269, “Design, synthesis and evaluation of phenylthiazole and phenylthiophene pyrimidindiamine derivatives targeting the bacterial membrane” (Eur J Med Chem, 2020).
Values after ≈ are worked out from the molar mass of the structure shown. Active and inactive are the calls of the source. The rule behind the calls is not given here. Where a SMILES comes first, the peptide text is derived from it. Bridges are numbered along the chain shown (N, C = ends). [ ]: non-standard residue; d: D form. The star is where a group is joined. X1 = CC[C@H](C)CCCCC(=O)*; Dab = NCC[C@H](N)C(=O)O

Key:
[1] = system: Escherichia coli; assay: Antibacterial activity against Escherichia coli ATCC 25922 assessed as inhibition of growth measured after 24 hrs by CLSI based broth microdilution method; format: functional
[2] = system: Staphylococcus aureus; assay: Antibacterial activity against Staphylococcus aureus ATCC 29213 assessed as inhibition of growth measured after 24 hrs by CLSI based broth microdilution method; format: functional
[3] = system: Escherichia coli; assay: Antibacterial activity against Escherichia coli ATCC 25922 assessed as bacterial growth inhibition at 0.5 times of MIC concentration measured at logarithmic phase 6 th hr of bacterial cycle; format: functional, organism-based; conditions: time 24.0 hrs
Outline: (§1)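 Bacteria grown in Mueller Hinton broth with compound at several MIC multiples, shaken at 220 rpm and 37 °C for 24 h. Growth was recorded every 2 h over the 24 h. The solvent control was 1% DMSO under the same conditions.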

[4] = system: Escherichia coli; assay: Induction of morphological changes in Escherichia coli ATCC 25922 assessed as deformed, pitted and shriveled surface at MIC incubated for 12 hrs by scanning electron microscopy; format: functional, organism-based
Outline: (§2)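 Cells treated with 1× MIC compound or PBS, then washed three times in PBS. Pellets were fixed in 2.5% glutaraldehyde for 2 h, dehydrated through an ethanol series, critical-point dried and gold-coated. Imaging was by SEM at 3 kV.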

[5] = system: Cell membrane; assay: Induction of membrane depolarization in Staphylococcus aureus ATCC 29213 assessed as increased the fluorescence intensity at 1 to 2 times of MIC incubated for 80 min by [DiSC3(5)] probe based fluorescence assay; format: functional, subcellular
Outline: (§3)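 Log-phase cells at 10^7 CFU/mL in PBS with 0.4 µM DiSC3(5) and 0.1 M KCl, kept in the dark. […] Fluorescence (ex 622, em 670 nm) was recorded continuously for 80 min.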

[6] = system: Staphylococcus aureus; assay: Induction of morphological changes in Staphylococcus aureus ATCC 29213 assessed as damaged cells at MIC incubated for 12 hrs by Transmission electron microscopy; format: functional, organism-based
Outline: (§4)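 Cells treated with 1× MIC compound or PBS, then washed three times in PBS. Pellets were fixed in 2.5% glutaraldehyde and then 1% osmium tetroxide, 2 h each, and examined by TEM.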

[7] = Toxicity in rabbit red blood cells assessed as hemolysis at 3 to 22.5 ug/ml incubated for 1 hr relative to control; format: cell-based, Oryctolagus cuniculus, Erythrocyte; conditions: at 3 to 22.5 µg/mL, dose 3-22.5 µg/ml, read-out: Activity
Outline: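 Washed rabbit erythrocytes at 2% in PBS were mixed with compound at final 3 to 22.5 µg/mL for 1 h at room temperature. After centrifugation at 1500 rpm for 10 min, supernatant absorbance was read at 450 nm. Hemolysis % = (A − A_PBS)/(A_Triton − A_PBS) × 100, with 0.5% Triton X-100 as the positive control. Run in triplicate.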

[8] = system: Staphylococcus aureus; assay: Antibacterial activity against Staphylococcus aureus ATCC 29213 infected in mouse C57BL/6 bacterimia model assessed as reduction in number of viable pathogens in peritoneal cavity at 24 mg/kg, ip treated 1 hr after infection measured after 24 hrs; format: functional, organism-based
Outline: (§5)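 Male C57BL/6 mice (20 ± 2 g, 7 per group) got an ip injection of 200 µL mid-log S. aureus in sterile saline (about 10^9 CFU per 20 g). Compound was given ip 1 h later. Controls were 0.9% saline and polymyxin B 12 mg/kg. After 24 h, peritoneal lavage (2 mL PBS) was serially diluted 10-fold onto TSA and incubated 18-24 h at 37 °C. CFU were counted.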

[9] = system: Cell membrane; assay: Induction of membrane disruption in Escherichia coli ATCC 25922 at 1 to 4 x MIC measured within 20 min by Ethidium bromide based fluorescence assay; format: functional, subcellular
Outline: (§6)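 Log-phase cells washed and resuspended in PBS at about 10^8 CFU/mL. Ethidium bromide ([…], stated as final) and compound at various concentrations were added. Fluorescence (ex 540, em 590 nm) was read every 20 min for 80 min against a solvent control.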

[10] = system: Cell membrane; assay: Induction of cell membrane damage in Staphylococcus aureus ATCC 29213 assessed as fluorescence emission at MIC after 1 hr by propidium iodide staining based transmission electron microscopy (Rvb= 1.53%); format: functional, subcellular; conditions: in the assay text read “flow cytometry” for “transmission electron microscopy”
Outline: (§7)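 Log-phase bacteria diluted in PBS to about 10^9 CFU/mL and exposed to 1× MIC compound at 37 °C for 1 h. Cells were washed and stained with 60 µM propidium iodide in the dark for 15 min, then read at once by flow cytometry. The percentage of PI-stained cells was reported against an untreated control.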

[11] = system: Staphylococcus aureus; assay: Induction of morphological changes in Staphylococcus aureus ATCC 29213 assessed as deformed, pitted and shriveled surface at MIC incubated for 12 hrs by scanning electron microscopy; format: functional, organism-based; outline: as §2
[12] = system: Cell membrane; assay: Induction of cell membrane damage in Escherichia coli ATCC 25922 assessed as fluorescence emission at MIC after 1 hr by propidium iodide staining based transmission electron microscopy (reference value: 4.34%); format: functional, subcellular; conditions: in the assay text read “flow cytometry” for “transmission electron microscopy”; outline: as §7
[13] = system: Cell membrane; assay: Induction of membrane depolarization in Escherichia coli ATCC 25922 assessed as increased the fluorescence intensity at 1 to 2 times of MIC incubated for 80 min by [DiSC3(5)] probe based fluorescence assay; format: functional, subcellular; outline: as §3
[14] = system: Cell membrane; assay: Induction of membrane disruption in Staphylococcus aureus ATCC 29213 at 1 to 4 x MIC measured within 20 min by Ethidium bromide based fluorescence assay; format: functional, subcellular; outline: as §6
[15] = system: Staphylococcus aureus; assay: Antibacterial activity against Staphylococcus aureus ATCC 29213 assessed as bacterial growth inhibition at 0.5 times of MIC concentration measured at logarithmic phase 6 th hr of bacterial cycle; format: functional, organism-based; conditions: time 24.0 hrs; outline: as §1
[16] = system: Staphylococcus aureus; assay: Antibacterial activity against Staphylococcus aureus ATCC 29213 infected in mouse C57BL/6 bacterimia model assessed as reduction in number of viable pathogens in peritoneal cavity at 12 mg/kg, ip treated 1 hr after infection measured after 24 hrs; format: functional, organism-based; outline: as §5
[17] = system: Staphylococcus aureus; assay: Antibacterial activity against Staphylococcus aureus ATCC 29213 assessed as bacterial growth inhibition at 1 to 2 times of MIC concentration measured at logarithmic phase 6 th hr of bacterial cycle; format: functional; conditions: time 6 hrs; outline: as §1
[18] = system: Escherichia coli; assay: Antibacterial activity against Escherichia coli ATCC 25922 assessed as bacterial growth inhibition at 1 to 2 times of MIC concentration measured at logarithmic phase 6 th hr of bacterial cycle; format: functional; conditions: time 6 hrs; outline: as §1
[19] = system: Escherichia coli; assay: Induction of morphological changes in Escherichia coli ATCC 25922 assessed as damaged cells at MIC incubated for 12 hrs by Transmission electron microscopy; format: functional, organism-based; outline: as §4

CCNc1nccc(NCc2ccc(-c3ccccc3)s2)n1
MIC [1]: 16 µg/mL (≈ 51.5 µM)
MIC [2]: > 32 µg/mL

CCCCN(CCCC)c1nccc(NCc2ccc(-c3ccccc3)s2)n1
MIC [1]: > 32 µg/mL
MIC [2]: > 32 µg/mL

CN[C@H](CC(C)C)C(=O)N[C@H]1C(=O)N[C@@H](CC(N)=O)C(=O)N[C@H]2C(=O)N[C@H]3C(=O)N[C@H](C(=O)N[C@H](C(=O)O)c4cc(O)cc(O)c4-c4cc3ccc4O)[C@H](O)c3ccc(c(Cl)c3)Oc3cc2cc(c3O[C@@H]2O[C@H](CO)[C@@H](O)[C@H](O)[C@H]2O[C@H]2C[C@](C)(N)[C@H](O)[C@H](C)O2)Oc2ccc(cc2Cl)[C@H]1O [VANCOMYCIN]
MIC [1]: 1 µg/mL (≈ 0.69 µM)

CC(C)CNc1nccc(NCc2ccc(-c3ccccc3)s2)n1
MIC [1]: 8 µg/mL (≈ 23.6 µM)
MIC [2]: 8 µg/mL (≈ 23.6 µM)

CCCNc1nccc(NCc2ccc(-c3ccccc3)s2)n1
MIC [1]: 8 µg/mL (≈ 24.7 µM)
MIC [2]: 16 µg/mL (≈ 49.3 µM)

CC(C)Nc1nccc(NCc2ccc(-c3ccccc3)s2)n1
MIC [1]: > 32 µg/mL
MIC [2]: > 32 µg/mL

CC(C)CNc1nccc(NCc2ccc(-c3ccc(Br)cc3)s2)n1
MIC [1]: 2 µg/mL (≈ 4.79 µM)
MIC [2]: 4 µg/mL (≈ 9.58 µM)

CC(C)CNc1nccc(NCc2ccc(-c3ccc(C(C)(C)C)cc3)s2)n1
MIC [1]: 2 µg/mL (≈ 5.07 µM)
MIC [2]: 8 µg/mL (≈ 20.3 µM)

CC(C)CNc1nccc(NCc2ccc(-c3cccc(Br)c3)s2)n1
Activity [3]: Active
Activity [4]: Active
Activity [5]: Active
MIC [1]: 2 µg/mL (≈ 4.79 µM)
Activity [6]: Active
hemolysis at 1 h [7]: < 20%
Activity [8]: Active
Activity [9]: Active
Activity [10]: 58.5%
Activity [11]: Active
Activity [12]: 77.2%
Activity [13]: Active
Activity [14]: Active
MIC [2]: 3 µg/mL (≈ 7.19 µM)
Activity [15]: Active
Activity [16]: Active
inhibition (INH) [17]: 100%
inhibition (INH) [18]: 100%
Activity [19]: Active

CC[C@H](C)CCCCC(=O)N[C@@H](CCN)C(=O)N[C@H](C(=O)N[C@@H](CCN)C(=O)N[C@H]1CCNC(=O)[C@H]([C@@H](C)O)NC(=O)[C@H](CCN)NC(=O)[C@H](CCN)NC(=O)[C@H](CC(C)C)NC(=O)[C@@H](Cc2ccccc2)NC(=O)[C@H](CCN)NC1=O)[C@@H](C)O (X1-[Dab]T[Dab][Dab][Dab][dF]L[Dab][Dab]T; lactam 4-C)
MIC [1]: 32 µg/mL (≈ 26.6 µM)
MIC [2]: 512 µg/mL (≈ 425 µM)

CCCN(CCC)c1nccc(NCc2ccc(-c3ccccc3)s2)n1
MIC [1]: 8 µg/mL (≈ 21.8 µM)
MIC [2]: > 32 µg/mL

CC(C)CNc1nccc(NCc2ccc(-c3ccccc3Br)s2)n1
MIC [1]: 4 µg/mL (≈ 9.58 µM)
MIC [2]: 8 µg/mL (≈ 19.2 µM)

CC(C)CNc1nccc(NCc2ccc(-c3ccc(OCc4ccccc4)cc3)s2)n1
MIC [1]: 8 µg/mL (≈ 18 µM)
MIC [2]: 8 µg/mL (≈ 18 µM)

CCCCNc1nccc(NCc2ccc(-c3ccccc3)s2)n1
MIC [1]: > 32 µg/mL
MIC [2]: 4 µg/mL (≈ 11.8 µM)

COc1ccc(-c2ccc(CNc3ccnc(NCC(C)C)n3)s2)cc1
MIC [1]: 4 µg/mL (≈ 10.9 µM)
MIC [2]: 4 µg/mL (≈ 10.9 µM)

c1ccc(-c2ccc(CNc3ccnc(N4CCCC4)n3)s2)cc1
MIC [1]: 8 µg/mL (≈ 23.8 µM)
MIC [2]: 8 µg/mL (≈ 23.8 µM)

Clc1nccc(NCc2csc(-c3ccccc3)n2)n1
MIC [1]: > 32 µg/mL
MIC [2]: > 32 µg/mL

O=C(N[C@H](CO)[C@H](O)c1ccc([N+](=O)[O-])cc1)C(Cl)Cl [CHLORAMPHENICOL]
MIC [1]: 8 µg/mL (≈ 24.8 µM)
MIC [2]: 8 µg/mL (≈ 24.8 µM)

CC(C)CNc1nccc(NCc2csc(-c3ccccc3)n2)n1
MIC [1]: > 32 µg/mL
MIC [2]: > 32 µg/mL

CC(C)CNc1nccc(NCc2ccc(-c3ccc(F)cc3)s2)n1
MIC [1]: > 32 µg/mL
MIC [2]: 8 µg/mL (≈ 22.4 µM)

c1ccc(-c2ccc(CNc3ccnc(N4CCOCC4)n3)s2)cc1
MIC [1]: > 32 µg/mL
MIC [2]: > 32 µg/mL

c1ccc(-c2ccc(CNc3ccnc(N4CCNCC4)n3)s2)cc1
MIC [1]: > 32 µg/mL
MIC [2]: > 32 µg/mL

CC(C)CN(CC(C)C)c1nccc(NCc2ccc(-c3ccccc3)s2)n1
MIC [1]: > 32 µg/mL
MIC [2]: > 32 µg/mL

CC(C)CNc1nccc(NCc2ccc(-c3ccc(Cl)cc3)s2)n1
MIC [1]: 8 µg/mL (≈ 21.5 µM)
MIC [2]: 8 µg/mL (≈ 21.5 µM)
